The text below walks through data of ChEMBL document CHEMBL1208677, “Synthesis and antitumor activity of liquiritigenin thiosemicarbazone derivatives” (Eur J Med Chem, 2010).

In one experiment the test system is K562. Description: Cytotoxicity against human K562 cells after 72 hrs by MTT assay. As to conditions: K562, 72 h. The experiment is classed as functional, cell-based. In short, it runs like this: (§1)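 Cells in RPMI-1640 were exposed to compound for 72 h, then given MTT and incubated a further 4 h at 37 °C. Formazan was dissolved in DMSO and absorbance read at 570 and 630 nm. Triplicate wells per point across three independent experiments. IC50 (50% inhibition of viability) was taken from concentration-response curves by linear regression, as the mean of three determinations.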

The subject of another experiment is HCT-116. In words: Cytotoxicity against human HCT116 cells after 72 hrs by MTT assay. It is filed as functional, cell-based. The following applies: HCT-116, 72 h. Summed up: as §1
(In general: Tetrazolium dyes change colour on reduction, which living cells bring about.)

The next experiment relates to HeLa. In words: Cytotoxicity against human HeLa cells after 72 hrs by MTT assay. The experiment is classed as functional, cell-based. Summed up: as §1
In the next experiment the test system is DU-145 (human). In words: Cytotoxicity against human DU145 cells after 72 hrs by MTT assay. The following applies: DU-145, 72 h.
Another experiment has as its system SGC-7901 (human). In words: Cytotoxicity against human SGC7901 cells after 72 hrs by MTT assay. The following applies: SGC-7901, 72 h.

A value given as a limit tells only on which side of the number the result lay.

The IC50 is the point on the concentration scale where inhibition reaches its midpoint. Read a high IC50 as a need for much substance. With `CCCNC(=S)N/N=C1\CC(c2ccc(O)cc2)Oc2cc(O)ccc21` (stereo not given), the IC50 in the experiment with K562 stood at 31 µM; in the experiment on HCT-116, 54 µM; in the experiment with HeLa it was 40.2 µM; with DU-145 (human), 31.2 µM; in the experiment with SGC-7901 (human), 74.7 µM.

With `Oc1ccc(C2C/C(=N\NC(=S)N3CCOCC3)c3ccc(O)cc3O2)cc1` (stereo not given), the IC50 amounted to 29.4 µM with K562; 63.5 µM in the experiment with HCT-116; 76.3 µM in the experiment on HeLa; 52.2 µM with DU-145 (human); 84.5 µM in the experiment on SGC-7901 (human).

As for `CN1CCN(C(=S)N/N=C2\CC(c3ccc(O)cc3)Oc3cc(O)ccc32)CC1` (stereo not given), the IC50 came out at 23.1 µM with K562; 60.4 µM in the experiment with HCT-116; 65.8 µM in the experiment with HeLa; 10.1 µM with DU-145 (human); 98.8 µM with SGC-7901 (human).

On to `CCCCNC(=S)N/N=C1\CC(c2ccc(O)cc2)Oc2cc(O)ccc21` (stereo not given), for which the IC50 is 17 µM in the experiment with K562; 49.3 µM in the experiment with HCT-116; over 100 µM in the experiment with HeLa; 50.8 µM with DU-145 (human); 57.7 µM in the experiment with SGC-7901 (human).

For `Oc1ccc(C2C/C(=N\NC(=S)N3CCCCC3)c3ccc(O)cc3O2)cc1` (stereo not given), the IC50 in the experiment with K562 is 13.7 µM; with HCT-116 it was 50.9 µM; in the experiment with HeLa, 74.4 µM; with DU-145 (human), 40 µM; in the experiment on SGC-7901 (human), 55.3 µM.

For `Oc1ccc(C2C/C(=N\NC(=S)N3CCCC3)c3ccc(O)cc3O2)cc1` (stereo not given), the IC50 stood at 17.3 µM in the experiment with K562; 52.3 µM in the experiment on HCT-116; 65.2 µM with HeLa; 37 µM in the experiment with DU-145 (human); 51.7 µM in the experiment on SGC-7901 (human).

As to `O=c1[nH]cc(F)c(=O)[nH]1` [FLUOROURACIL], the IC50 in the experiment with K562 worked out at 45.4 µM; with HCT-116, 1.93 µM; in the experiment on HeLa, 9.7 µM; in the experiment with DU-145 (human), 2.95 µM; in the experiment on SGC-7901 (human) it was 2.19 µM.

Turning to `CC(C)(C)NC(=S)N/N=C1\CC(c2ccc(O)cc2)Oc2cc(O)ccc21` (stereo not given), the IC50 was determined as 8.9 µM in the experiment on K562; 25.9 µM in the experiment on HCT-116; 50 µM in the experiment with HeLa; 31 µM with DU-145 (human); 42.9 µM in the experiment with SGC-7901 (human).

For `CC(C)NC(=S)N/N=C1\CC(c2ccc(O)cc2)Oc2cc(O)ccc21` (stereo not given), the IC50 in the experiment on K562 is 21.3 µM; with HCT-116, 38.2 µM; with HeLa, 68.1 µM; in the experiment with DU-145 (human) it was 35.2 µM; with SGC-7901 (human), 60.4 µM.

`Oc1ccc(C2C/C(=N\NC(=S)N3CCNCC3)c3ccc(O)cc3O2)cc1` (stereo not given): the IC50 in the experiment on K562 was 26.2 µM; with HCT-116, 79.4 µM; in the experiment on HeLa, over 100 µM; in the experiment with DU-145 (human), 22.5 µM; with SGC-7901 (human), over 100 µM.

Take `CCCN(CCC)C(=S)N/N=C1\CC(c2ccc(O)cc2)Oc2cc(O)ccc21` (stereo not given): the IC50 in the experiment on K562 turned out to be 12.4 µM; in the experiment on HCT-116 it was 41.9 µM; in the experiment on HeLa, 75.3 µM; with DU-145 (human) it was 32.2 µM; in the experiment on SGC-7901 (human), 62.1 µM.

Regarding `O=C1C[C@@H](c2ccc(O)cc2)Oc2cc(O)ccc21` [LIQUIRTIGENIN], the IC50 with K562 is over 100 µM; with HCT-116, 37.2 µM; with HeLa, over 100 µM; in the experiment with DU-145 (human), 92.4 µM; in the experiment on SGC-7901 (human) it was over 100 µM.
